{"source": "ChEMBL document CHEMBL5113464", "about": "“A multi-pronged evaluation of aldehyde-based tripeptidyl main protease inhibitors as SARS-CoV-2 antivirals” (Eur J Med Chem, 2022)", "key": {"[1]": {"target": "T1, Replicase polyprotein 1ab (Severe acute respiratory syndrome coronavirus 2, UniProt P0DTD1)", "test": "Inhibition of His/SUMO tagged SARS-CoV2 main protease expressed in Escherichia coli BL21 (DE3) cells using Dabcyl-KTSAVLQSGFRKME-Edans as substrate preincubated for 30 mins followed by substrate addition and measured after 30 mins by fluorescence plate reader analysis"}, "[2]": {"target": "T1, Replicase polyprotein 1ab", "test": "Inhibition of eGFP fused SARS-CoV2 main protease transfected in HEK293T/17 cells incubated for 72 hrs by fluorescence based flow cytometry analysis", "assay_type": "cell-based"}, "SARS-CoV-2 [3]": {"system": "SARS-CoV-2", "test": "Antiviral activity against SARS-Cov2 Beta infected in African green monkey Vero E6 cells assessed as viral plaque reduction measured after 3 days by plaque reduction neutralization test", "assay_type": "functional, organism-based", "settings": "Severe acute respiratory syndrome coronavirus 2, Beta, Vero C1008, 72 h"}, "SARS-CoV-2 [4]": {"system": "SARS-CoV-2", "test": "Antiviral activity against SARS-Cov2 USA-WA1/2020 infected in African green monkey Vero E6 cells assessed as viral plaque reduction measured after 3 days by plaque reduction neutralization test", "assay_type": "functional, organism-based", "settings": "Severe acute respiratory syndrome coronavirus 2, USA-WA1/2020, Vero C1008, 72 h"}, "[5]": {"test": "Cytotoxicity against HEK293T/17 cells by MTT assay", "assay_type": "toxicity, cell-based", "settings": "human", "procedure,_shortened": "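MTT viability assay in 293T cells. CC50 is derived from cytotoxicity curves of compound concentration versus viability.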"}, "SARS-CoV-2 [6]": {"system": "SARS-CoV-2", "test": "Antiviral activity against SARS-Cov2 Delta infected in African green monkey Vero E6 cells assessed as viral plaque reduction measured after 3 days by plaque reduction neutralization test", "assay_type": "functional, organism-based", "settings": "Severe acute respiratory syndrome coronavirus 2, Delta, Vero C1008, 72 h"}}, "data": [{"smiles": "CC(C)[C@H](NC(=O)OCc1ccccc1)C(=O)N[C@@H](Cc1cccs1)C(=O)N[C@H](C=O)C[C@@H]1CCNC1=O", "values": [{"measurement": "IC50", "setting": "[1]", "result": "Nd(Insoluble)"}, {"measurement": "EC50", "setting": "[2]", "result": "Nd(Insoluble)"}]}, {"smiles": "CC(C)(C)C[C@H](NC(=O)[C@@H](NC(=O)OCc1ccccc1)C(C)(C)C)C(=O)N[C@H](C=O)C[C@@H]1CCNC1=O", "values": [{"measurement": "EC50", "setting": "SARS-CoV-2 [3]", "result": 710, "unit": "nM"}, {"measurement": "EC50", "setting": "SARS-CoV-2 [4]", "result": "> 5000", "unit": "nM"}, {"measurement": "CC50", "setting": "[5]; HEK293T/17 cells", "result": "> 200000", "unit": "nM"}, {"measurement": "EC50", "setting": "SARS-CoV-2 [6]", "result": 5000, "unit": "nM"}]}, {"smiles": "CC(C)[C@H](NC(=O)OCc1cccc(Cl)c1)C(=O)N[C@@H](CC1CCCCC1)C(=O)N[C@H](C=O)C[C@@H]1CCNC1=O", "values": [{"measurement": "EC50", "setting": "SARS-CoV-2 [3]", "result": "> 5000", "unit": "nM"}, {"measurement": "EC50", "setting": "SARS-CoV-2 [4]", "result": "> 5000", "unit": "nM"}, {"measurement": "CC50", "setting": "[5]; hek293t/17", "result": 114000, "unit": "nM"}, {"measurement": "EC50", "setting": "SARS-CoV-2 [6]", "result": 3200, "unit": "nM"}]}, {"smiles": "CC(C)C[C@H](NC(=O)[C@@H](NC(=O)OCc1cccc(Cl)c1)[C@@H](C)OC(C)(C)C)C(=O)N[C@H](C=O)C[C@@H]1CCNC1=O", "values": [{"measurement": "EC50", "setting": "SARS-CoV-2 [3]", "result": 650, "unit": "nM"}, {"measurement": "EC50", "setting": "SARS-CoV-2 [4]", "result": 1900, "unit": "nM"}, {"measurement": "CC50", "setting": "[5]; hek293t/17", "result": 183000, "unit": "nM"}, {"measurement": "EC50", "setting": "SARS-CoV-2 [6]", "result": 1600, "unit": "nM"}]}, {"smiles": "C[C@@H](OC(C)(C)C)[C@H](NC(=O)OCc1ccccc1)C(=O)N[C@@H](CC(C)(C)C)C(=O)N[C@H](C=O)C[C@@H]1CCNC1=O", "values": [{"measurement": "EC50", "setting": "SARS-CoV-2 [3]", "result": 1200, "unit": "nM"}, {"measurement": "EC50", "setting": "SARS-CoV-2 [4]", "result": 1200, "unit": "nM"}, {"measurement": "CC50", "setting": "[5]; HEK293T/17 cells", "result": "> 200000", "unit": "nM"}, {"measurement": "EC50", "setting": "SARS-CoV-2 [6]", "result": 580, "unit": "nM"}]}, {"smiles": "C[C@@H](OC(C)(C)C)[C@H](NC(=O)OCc1ccccc1)C(=O)N[C@@H](CC1CC1)C(=O)N[C@H](C=O)C[C@@H]1CCNC1=O", "values": [{"measurement": "EC50", "setting": "SARS-CoV-2 [3]", "result": 1800, "unit": "nM"}, {"measurement": "EC50", "setting": "SARS-CoV-2 [4]", "result": 1200, "unit": "nM"}, {"measurement": "CC50", "setting": "[5]; HEK293T/17 cells", "result": "> 200000", "unit": "nM"}, {"measurement": "EC50", "setting": "SARS-CoV-2 [6]", "result": 1100, "unit": "nM"}]}, {"smiles": "C[C@@H](OC(C)(C)C)[C@H](NC(=O)OCc1cccc(Cl)c1)C(=O)N[C@@H](CC1CCCCC1)C(=O)N[C@H](C=O)C[C@@H]1CCNC1=O", "values": [{"measurement": "EC50", "setting": "SARS-CoV-2 [3]", "result": 1600, "unit": "nM"}, {"measurement": "EC50", "setting": "SARS-CoV-2 [4]", "result": 2200, "unit": "nM"}, {"measurement": "CC50", "setting": "[5]; hek293t/17", "result": 130000, "unit": "nM"}, {"measurement": "EC50", "setting": "SARS-CoV-2 [6]", "result": 870, "unit": "nM"}]}, {"smiles": "CC(OC(C)(C)C)[C@H](NC(=O)OCc1ccccc1)C(=O)N[C@@H](CC1CCCCC1)C(=O)N[C@H](C=O)C[C@@H]1CCNC1=O", "note": "(single isomer, unassigned)", "values": [{"measurement": "CC50", "setting": "[5]; hek293t/17", "result": 109000, "unit": "nM"}]}]}
